This is an account of results in ChEMBL document CHEMBL4138062, “Pyrazolobenzothiazine-based carbothioamides as new structural leads for the inhibition of monoamine oxidases: design, synthesis, in vitro bioevaluation and molecular docking studies” (Medchemcomm, 2017).

Where only a bound is given, the exact number is not on record here.

Data set [1] concerns the target T1, Amine oxidase [flavin-containing] A (Homo sapiens, UniProt P21397).
T1 sequence (P21397 whole entry): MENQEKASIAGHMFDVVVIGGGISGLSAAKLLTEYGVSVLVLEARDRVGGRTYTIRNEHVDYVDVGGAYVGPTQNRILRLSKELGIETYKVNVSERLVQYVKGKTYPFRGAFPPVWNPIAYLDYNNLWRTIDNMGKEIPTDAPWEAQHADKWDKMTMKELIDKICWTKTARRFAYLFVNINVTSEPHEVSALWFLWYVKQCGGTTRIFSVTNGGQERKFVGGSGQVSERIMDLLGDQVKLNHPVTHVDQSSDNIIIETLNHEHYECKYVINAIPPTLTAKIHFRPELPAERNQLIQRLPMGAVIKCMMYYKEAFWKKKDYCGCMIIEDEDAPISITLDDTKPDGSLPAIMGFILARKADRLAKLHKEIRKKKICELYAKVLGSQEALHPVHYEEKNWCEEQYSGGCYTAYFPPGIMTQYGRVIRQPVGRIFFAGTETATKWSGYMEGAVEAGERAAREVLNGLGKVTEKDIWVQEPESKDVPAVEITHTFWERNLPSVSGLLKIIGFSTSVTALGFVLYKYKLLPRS
Kind of data set: Inhibition of human MAOA at 0.1 mM pre-incubated for 10 mins before p-tyramine substrate addition and measured after 10 mins by amplex red reagent-based microplate fluorescence reader analysis. The gist of the method: (§1)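 The reaction in 50 mM phosphate buffer (pH 7.4) was preincubated with enzyme and test compound at 37 °C for 10 min. p-Tyramine (3 mM solution) and Amplex Red reagent were then added, and the mix was held at 37 °C for 10 min. Resorufin fluorescence (ex 544, em 590 nm) from H2O2 was read. Percent inhibition was taken at 100 μM final concentration, in triplicate.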

Data set [2] addresses T2, Amine oxidase [flavin-containing] B (Homo sapiens, UniProt P27338).
T2 sequence (P27338 whole entry): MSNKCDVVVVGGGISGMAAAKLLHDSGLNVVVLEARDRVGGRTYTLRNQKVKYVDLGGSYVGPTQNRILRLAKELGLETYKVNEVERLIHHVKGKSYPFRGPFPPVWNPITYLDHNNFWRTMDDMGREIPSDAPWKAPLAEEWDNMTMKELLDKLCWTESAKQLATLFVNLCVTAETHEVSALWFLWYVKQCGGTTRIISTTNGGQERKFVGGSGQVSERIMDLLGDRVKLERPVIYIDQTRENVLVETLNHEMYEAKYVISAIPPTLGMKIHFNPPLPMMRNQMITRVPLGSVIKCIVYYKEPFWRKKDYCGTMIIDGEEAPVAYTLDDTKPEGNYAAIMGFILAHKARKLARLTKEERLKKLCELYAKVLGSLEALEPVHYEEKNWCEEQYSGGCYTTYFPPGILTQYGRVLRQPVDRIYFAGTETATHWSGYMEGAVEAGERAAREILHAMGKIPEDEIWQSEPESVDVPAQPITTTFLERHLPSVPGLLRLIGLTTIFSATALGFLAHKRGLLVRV
Description: Inhibition of human MAOB at 0.1 mM pre-incubated for 10 mins before p-tyramine substrate addition and measured after 10 mins by amplex red reagent-based microplate fluorescence reader analysis. The gist of the method: as §1

The target in data set [3] is T1, Amine oxidase [flavin-containing] A. Kind of data set: Inhibition of human MAOA pre-incubated for 10 mins before p-tyramine substrate addition and measured after 10 mins by amplex red reagent-based microplate fluorescence reader analysis.
Data set [4] addresses T2, Amine oxidase [flavin-containing] B.

A word on the inhibition: it is the share of the control response that was lost under treatment. Low values mean little suppression, high ones strong suppression. What is called IC50 is the concentration needed to halve the response being measured. A higher IC50 goes with weaker potency in that assay. In the case of `Cc1c2c(nn1-c1ccc(/C=N/NC(=S)Nc3cccc(Cl)c3)cc1)-c1ccccc1S(=O)(=O)N2C`, the inhibition at 100 µM in data set [1] and in data set [2] was > 50% each time. For the same molecule, the results for the IC50 in data set [3] and in data set [4] were 1.11 µM and 2.89 µM, respectively.
As to `CN1c2c(nn(-c3ccc(/C=N/NC(=S)Nc4ccccc4Cl)cc3)c2-c2ccccc2)-c2ccccc2S1(=O)=O`, the inhibition at 100 µM in data set [1] and in data set [2] was > 50% in each case. For the same molecule, the values for the IC50 in data set [3] and in data set [4] were 33.8 µM and 0.68 µM, respectively.
On to `CCc1ccc(NC(=S)N/N=C/c2ccc(-n3nc4c(c3C)N(C)S(=O)(=O)c3ccccc3-4)cc2)cc1`, for which the inhibition at 100 µM in data set [1] and in data set [2] was > 50% each time. For the same molecule, the IC50 was 1.77 µM in data set [3] and 2.91 µM in data set [4].
Turning to `Cc1c2c(nn1-c1ccc(/C=N/NC(=S)Nc3ccc(Cl)cc3)cc1)-c1ccccc1S(=O)(=O)N2C`, the inhibition at 100 µM in data set [1] and in data set [2] was > 50% each time. Also, the IC50 was 3.49 µM in data set [3] and 0.43 µM in data set [4].
On to `CN1c2c(nn(-c3ccc(/C=N/NC(=S)NCc4ccccc4)cc3)c2-c2ccccc2)-c2ccccc2S1(=O)=O`, for which the inhibition at 100 µM in data set [1] and in data set [2] was > 50% in each case. Moreover, the IC50 was determined as 10.6 µM in data set [3] and 0.64 µM in data set [4].
Regarding `Cc1c2c(nn1-c1ccc(/C=N/NC(N)=S)cc1)-c1ccccc1S(=O)(=O)N2C`, the values for the inhibition at 100 µM in data set [1] and in data set [2] were > 50% and 36%, respectively. In data set [3], this molecule yielded an IC50 of 31.2 µM.
`Cc1ccc(NC(=S)N/N=C/c2ccc(-n3nc4c(c3C)N(C)S(=O)(=O)c3ccccc3-4)cc2)cc1`: the inhibition at 100 µM in data set [1] and in data set [2] was > 50% throughout. In addition, the IC50 was determined as 0.003 µM in data set [3] and 29.5 µM in data set [4].
In the case of `Cc1c2c(nn1-c1ccc(/C=N/NC(=S)NCc3ccccc3)cc1)-c1ccccc1S(=O)(=O)N2C`, the inhibition at 100 µM in data set [1] and in data set [2] was > 50% in each case. The half-maximal inhibitory concentration (IC50) is 76.2 µM in data set [3] and 4.72 µM in data set [4].
Regarding `Cc1c2c(nn1-c1ccc(/C=N/NC(=S)Nc3cccc(F)c3)cc1)-c1ccccc1S(=O)(=O)N2C`, the inhibition at 100 µM in data set [1] and in data set [2] was > 50% throughout. Further, the 50% inhibitory concentration (IC50) in data set [3] was 0.47 µM; in data set [4], 1.68 µM.
For the molecule `CN1c2c(nn(-c3ccc(/C=N/NC(=S)Nc4cccc(Cl)c4)cc3)c2-c2ccccc2)-c2ccccc2S1(=O)=O`, the inhibition at 100 µM in data set [1] and in data set [2] was > 50% in each case. For the same molecule, the IC50 was determined as 7.73 µM in data set [3] and 20.9 µM in data set [4].
In the case of `CN1c2c(nn(-c3ccc(/C=N/NC(N)=S)cc3)c2-c2ccccc2)-c2ccccc2S1(=O)=O`, the inhibition at 100 µM in data set [1] and in data set [2] was > 50% throughout. The IC50 in data set [3] came out at 0.97 µM; in data set [4], 2.39 µM.
As to `CN1c2c(nn(-c3ccc(/C=N/NC(=S)Nc4cccc(F)c4)cc3)c2-c2ccccc2)-c2ccccc2S1(=O)=O`, the inhibition at 100 µM in data set [1] and in data set [2] was > 50% in each case. For the same molecule, the values for the IC50 in data set [3] and in data set [4] were 9.02 µM and 1.76 µM, respectively.
Turning to `Cc1ccc(NC(=S)N/N=C/c2ccc(-n3nc4c(c3C)N(C)S(=O)(=O)c3ccccc3-4)cc2)c(C)c1`, the inhibition at 100 µM in data set [1] and in data set [2] was > 50% each time. Moreover, the IC50 in data set [3] was 1.13 µM; in data set [4], 0.11 µM.
On to `Cc1cccc(C)c1NC(=S)N/N=C/c1ccc(-n2nc3c(c2-c2ccccc2)N(C)S(=O)(=O)c2ccccc2-3)cc1`, for which the inhibition at 100 µM in data set [1] and in data set [2] was > 50% each time. Moreover, the IC50 in data set [3] was found to be 65.7 µM; in data set [4], 0.77 µM.
For `Cc1c2c(nn1-c1ccc(/C=N/NC(=S)Nc3ccccc3)cc1)-c1ccccc1S(=O)(=O)N2C`, the inhibition at 100 µM in data set [1] and in data set [2] was > 50% in each case. Also, the IC50 in data set [3] came out at 3.69 µM; in data set [4], 4.15 µM.
With `Cc1c2c(nn1-c1ccc(/C=N/NC(=S)Nc3ccccc3F)cc1)-c1ccccc1S(=O)(=O)N2C`, the inhibition at 100 µM in data set [1] and in data set [2] was > 50% in each case. Moreover, the IC50 in data set [3] stood at 1.42 µM; in data set [4], 3.83 µM.
As for `Cc1ccc(NC(=S)N/N=C/c2ccc(-n3nc4c(c3-c3ccccc3)N(C)S(=O)(=O)c3ccccc3-4)cc2)c(C)c1`, the inhibition at 100 µM in data set [1] and in data set [2] was > 50% each time. Moreover, the half-maximal inhibitory concentration (IC50) in data set [3] turned out to be 9.15 µM; in data set [4], 0.75 µM.
Turning to `Cc1ccccc1NC(=S)N/N=C/c1ccc(-n2nc3c(c2C)N(C)S(=O)(=O)c2ccccc2-3)cc1`, the inhibition at 100 µM in data set [1] and in data set [2] was > 50% in each case. Moreover, the IC50 in data set [3] is 0.01 µM; in data set [4] it was 3.13 µM.
In the case of `Cc1c2c(nn1-c1ccc(/C=N/NC(=S)NCN3CCOCC3)cc1)-c1ccccc1S(=O)(=O)N2C`, the inhibition at 100 µM in data set [1] and in data set [2] was > 50% in each case. For the same molecule, the IC50 was found to be 64.8 µM in data set [3] and 4.34 µM in data set [4].
As to `Cc1c2c(nn1-c1ccc(/C=N/NC(=S)Nc3ccccc3Cl)cc1)-c1ccccc1S(=O)(=O)N2C`, the inhibition at 100 µM in data set [1] and in data set [2] was > 50% in each case. In addition, the IC50 is 4.06 µM in data set [3] and 6.21 µM in data set [4].
As for `Cc1c2c(nn1-c1ccc(/C=N/NC(=S)Nc3ccc(F)cc3)cc1)-c1ccccc1S(=O)(=O)N2C`, the inhibition at 100 µM in data set [1] is > 50%; in data set [2], 41%. The molecule further yielded an IC50 in data set [3] of 30.2 µM.
On to `CN1c2c(nn(-c3ccc(/C=N/NC(=S)Nc4ccccc4)cc3)c2-c2ccccc2)-c2ccccc2S1(=O)=O`, for which the inhibition at 100 µM in data set [1] and in data set [2] was > 50% in each case. The IC50 in data set [3] was 27.2 µM; in data set [4], 2.49 µM.
In the case of `CN1c2c(nn(-c3ccc(/C=N/NC(=S)NCN4CCOCC4)cc3)c2-c2ccccc2)-c2ccccc2S1(=O)=O`, the inhibition at 100 µM in data set [1] and in data set [2] was > 50% throughout. Further, the IC50 in data set [3] came out at 3.07 µM; in data set [4] it was 2.99 µM.
With `CN1c2c(nn(-c3ccc(/C=N/NC(=S)Nc4ccccc4F)cc3)c2-c2ccccc2)-c2ccccc2S1(=O)=O`, the inhibition at 100 µM in data set [1] is > 50%; in data set [2], 19%. This molecule displayed an IC50 in data set [3] of 0.54 µM.
Consider `CN1c2c(nn(-c3ccc(/C=N/NC(=S)Nc4ccc(F)cc4)cc3)c2-c2ccccc2)-c2ccccc2S1(=O)=O`, for which the inhibition at 100 µM in data set [1] and in data set [2] was > 50% throughout. Moreover, the IC50 in data set [3] came out at 2.33 µM; in data set [4] it was 6.99 µM.
As to `Cc1cccc(C)c1NC(=S)N/N=C/c1ccc(-n2nc3c(c2C)N(C)S(=O)(=O)c2ccccc2-3)cc1`, the “inhibition (INH)” value in data set [1] (100 µM) and in data set [2] (100 µM) was > 50% throughout.
On to `CN1c2c(nn(-c3ccc(/C=N/NC(=S)Nc4ccc(Cl)cc4)cc3)c2-c2ccccc2)-c2ccccc2S1(=O)=O`, for which the inhibition at 100 µM in data set [1] and in data set [2] was > 50% throughout. Moreover, the IC50 in data set [3] was determined as 2.06 µM; in data set [4] it was 3.27 µM.
With `CCc1ccc(NC(=S)N/N=C/c2ccc(-n3nc4c(c3-c3ccccc3)N(C)S(=O)(=O)c3ccccc3-4)cc2)cc1`, the inhibition at 100 µM in data set [1] and in data set [2] was > 50% in each case. The IC50 in data set [3] came out at 8.18 µM; in data set [4], 0.02 µM.
